Values joined by “and” are separate entries in the source; they are usually repeats but may differ in a detail not shown here. Equal values may be shown once.
Columns and labels:
GLIOMA#108 = assay: Inhibitory activity against GLIOMA#108 cell line; format: functional, cell-based, Homo sapiens
Outline: (§1)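 Cells were seeded at 10^4/well and treated 24 h with compounds at 0–100 µM final (solvent ≤10%). Survival was measured by MTT reduction (1 mg/mL, 5 h) read at 520 nm. IC50 came from survival–concentration curves, in quadruplicate.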

GLIOMA#112 = assay: Inhibitory activity against GLIOMA#112 cell line; format: functional, cell-based, Homo sapiens; outline: as §1
PAM = assay: Inhibitory activity against PAM cell line; format: functional, cell-based, Mus musculus
Outline: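 Murine keratinocytes, normal Pam and H-ras-transformed Pam-Ras, were grown in DMEM with 10% FCS and 2 mM glutamine. They were seeded at 10^4 cells/well, preincubated 3–4 h, then given compounds at 0–100 µM final for 24 h. MTT was added to 1 mg/mL for 5 h at 37 °C and absorbance read at 520 nm. IC50 came from % survival vs concentration plots, in quadruplicate.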

PAM-RAS (Mus musculus) = assay: Inhibitory activity against PAM-RAS cell line
Jurkat = assay: Inhibitory activity against JURKAT cell line; format: functional, cell-based, Homo sapiens
Outline: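 Compounds were added at 0–100 µM final (ethanol or DMSO vehicle, ≤10%) for 24 h. MTT was added to 1 mg/mL for 5 h at 37 °C and absorbance read at 520 nm. IC50 came from % survival vs concentration curves, in quadruplicate.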

NIH3T3 = assay: Inhibitory activity against 3T3 cell line; format: functional, cell-based, Mus musculus
Outline: (§2)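 HeLa cervical carcinoma cells were grown in DMEM with 10% FCS, and NIH 3T3 cells in DMEM with 10% newborn calf serum. Both were seeded at 10^4 cells/well and exposed 24 h to compounds at 0–100 µM final (ethanol or DMSO ≤10%). MTT was added to 1 mg/mL for 5 h at 37 °C and A520 read. IC50 came from survival curves, in quadruplicate.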

HeLa = assay: Inhibitory activity against HeLa cell line; format: functional, cell-based, Homo sapiens; outline: as §2

Row | IC50 (GLIOMA#108; Homo sapiens, GLIOMA#108) [µM] | IC50 (GLIOMA#112; Homo sapiens, GLIOMA#112) [µM] | IC50 (PAM; Mus musculus, PAM) [µM] | IC50 (PAM-RAS (Mus musculus); Mus musculus, PAM-RAS) [µM] | IC50 (GLIOMA#108; glioma#108) | IC50 (GLIOMA#112; glioma#112) | IC50 (Jurkat) | IC50 (PAM-RAS (Mus musculus); pam-ras) | IC50 (HeLa) [µM] | IC50 (PAM; pam) [µM] | Compound | IC50 (NIH3T3) [µM]
1 | 76 | 62 | 180 | 136 |  |  |  |  |  |  | COc1cc([C@@H]2c3cc4c(cc3[C@@H](O[C@@H]3O[C@@H]5CO[C@@H](C)O[C@H]5[C@H](O)[C@H]3O)[C@H]3COC(=O)[C@H]23)OCO4)cc(OC)c1O [ETOPOSIDE] | 
2 |  |  | 150 | 156 |  |  |  |  |  |  | COc1cccc2c1C(=O)c1c(O)c3c(c(O)c1C2=O)C[C@@](O)(C(=O)CO)C[C@@H]3O[C@H]1C[C@H](N)[C@H](O)[C@H](C)O1 [DOXORUBICIN] | 

The next lines start with the compound.

Row | Compound | IC50 (GLIOMA#108; Homo sapiens, GLIOMA#108) [µM] | IC50 (GLIOMA#112; Homo sapiens, GLIOMA#112) [µM] | IC50 (PAM; Mus musculus, PAM) [µM] | IC50 (PAM-RAS (Mus musculus); Mus musculus, PAM-RAS) [µM] | IC50 (GLIOMA#108; glioma#108) | IC50 (GLIOMA#112; glioma#112) | IC50 (Jurkat) | IC50 (PAM-RAS (Mus musculus); pam-ras) | IC50 (HeLa) [µM] | IC50 (PAM; pam) [µM] | IC50 (NIH3T3) [µM]
3 | Tetrameric orthopalladated p-isopropylbenzaldehyde thiosemicarbazone |  |  |  |  | 40 µM and 62 µM | 50 µM and 35 µM | 6 µM and 7 µM | 37 µM and 5 µM |  |  | 
4 | CISPLATIN |  |  |  |  | 86 µM | 120 µM | 22 µM | 165 µM | 7 | 164 | 35
5 | Tetrameric orthoplatinated p-isopropylbenzaldehyde thiosemicarbazone |  |  |  |  | 54 µM | 27 µM | 7 µM | 9 µM | 20 | 30 | 21
